Compound activity deposited in PubChem BioAssay by several laboratories.
Ecoli WT expand – growth inhibitors of E. coli BW25113 wild type. AID 710. OD600 absorbance. hit rate 0.15% among 98,000. growth inhibition, % at 100 µM;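 active means growth inhibition above about 50% at one test dose, limit read from the data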;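 further: growth measured after 20 h incubation at 37 °C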
Ecoli tolC – growth inhibitors of E. coli BW25113 tolC mutant | growth inhibition, % at 10 µM (by protocol) | OD615 | hit rate 2.2% among 65,000 | AID 573;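 active means growth inhibition at or above a cutoff equal to the mean over every tested compound plus 3 SD, cut at about 60% in these data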;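 further: growth measured after 20 h incubation at 37 °C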
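Test system: E. coli BW25113 ΔtolC::kan bacteria | Medium: Kanamycin-containing LB broth (50 µg/mL) | Dosing: One dose of 10 µM final | Times: 20 h incubation with compound, 37 °C | Detection: Optical density read at 615 nm | Read-out basis: Percent growth inhibition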
CYP2C19 activ – increases human CYP2C19 enzyme activity; AID 1025; 96,000 tested, under 10 active; activation factor at 5 µM; P33261; recombinant CYP2C19, luciferin-H EGE luminescence; active compounds read high; 0 = fully inhibited enzyme, 1 = untreated enzyme;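 active means activation factor of at least 2 at 5 µM in the primary screen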
Target sequence (P33261 whole entry, looked up): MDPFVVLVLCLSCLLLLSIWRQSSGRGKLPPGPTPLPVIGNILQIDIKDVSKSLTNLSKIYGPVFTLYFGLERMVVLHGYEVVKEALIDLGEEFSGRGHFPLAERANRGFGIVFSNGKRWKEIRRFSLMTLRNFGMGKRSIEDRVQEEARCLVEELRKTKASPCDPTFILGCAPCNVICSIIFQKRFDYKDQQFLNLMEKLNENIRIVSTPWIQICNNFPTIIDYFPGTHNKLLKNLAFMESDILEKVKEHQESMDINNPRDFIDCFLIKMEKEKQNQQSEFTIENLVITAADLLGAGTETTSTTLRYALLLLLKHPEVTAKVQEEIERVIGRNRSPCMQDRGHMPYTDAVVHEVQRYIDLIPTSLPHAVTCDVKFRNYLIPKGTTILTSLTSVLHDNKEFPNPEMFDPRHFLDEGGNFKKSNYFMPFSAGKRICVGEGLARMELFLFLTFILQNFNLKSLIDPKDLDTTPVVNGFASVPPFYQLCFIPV
CYP2C9 inh – human CYP2C9 inhibition. inhibition, % at 5 µM. P11712. hit rate 20% among 96,000. CYP2C9 Supersomes, luciferin-H conversion, luminescence;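 active means blocking of liver enzyme CYP2C9 beyond about 50% at 5 µM, limit read from the data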
CYP2C9 activ – CYP2C9 (human) activation. P11712. recombinant CYP2C9, luciferin-H conversion, luminescence; active compounds read high; factor 1 = untreated enzyme, 0 = blocked. activation factor at 5 µM. hit rate 1.4% among 96,000. AID 1024;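 active means activation factor of 2 or more for CYP2C9 at a 5 µM dose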
CYP2C19 inh – blocks human cytochrome P450 2C19; CYP2C19 Supersomes, luciferin-H EGE luminescence, 30 min; hit rate 21% among 96,000; inhibition, % at 5 µM;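 active means CYP2C19 inhibition above a set limit at 5 µM in the primary screen, cut at about 50% in these data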
Numbers stand for hits. Rows were chosen to be rich in hits. Some 29% of all compounds tested hit in one or more screens of this group.

`COc1ccc(N2CCN(C(=O)CSc3nnc4n3C(C)(C)Cc3ccccc3-4)CC2)cc1` gave Ecoli WT expand inactive, Ecoli tolC inactive, CYP2C19 activ inactive, CYP2C9 inh inactive, CYP2C9 activ inactive and CYP2C19 inh 58.
`COc1ccc(-c2cnc(N)nc2-c2ccc(OC)cc2O)cc1` gave Ecoli WT expand inactive, Ecoli tolC inactive, CYP2C19 activ inactive, CYP2C9 inh inactive, CYP2C9 activ inactive and CYP2C19 inh inactive.
Screening CCOCCOC(=O)c1[nH]c2c(c1C)C(=O)CC(c1ccc(N(C)C)cc1)C2 (stereo not given) returned Ecoli WT expand inactive, Ecoli tolC inactive, CYP2C19 activ inactive, CYP2C9 inh 85, CYP2C9 activ inactive and CYP2C19 inh inactive.
`Cc1cc2c3c(c1C)C1(C(=O)N3C(C)(C)CC2C)C(C#N)=C(N)Oc2cc(O)ccc21` (stereo not given) gave Ecoli WT expand inactive, CYP2C19 activ inactive, CYP2C9 inh inactive, CYP2C9 activ inactive and CYP2C19 inh inactive.
`CC(=O)OC(C(=O)NC1CCCCC1)c1ccncc1` (stereo not given) gave Ecoli WT expand inactive and Ecoli tolC inactive.
`COC(=O)c1[nH]c2ccccc2c1NC(=O)CN1CCN(C(=O)c2ccco2)CC1` gave Ecoli WT expand inactive, Ecoli tolC inactive, CYP2C19 activ inactive, CYP2C9 inh inactive, CYP2C9 activ inactive and CYP2C19 inh inactive.
`C=CCc1ccc(OCC(O)COc2ccc(CC=C)cc2OC)c(OC)c1` gave Ecoli WT expand inactive, CYP2C19 activ inactive, CYP2C9 inh 92.9, CYP2C9 activ inactive and CYP2C19 inh 96.9.
Screening N#C/C(=C\c1ccc(-c2cccc(Cl)c2)o1)C(=O)Nc1cccc2cccnc12 returned Ecoli WT expand inactive, CYP2C19 activ inactive, CYP2C9 inh inactive, CYP2C9 activ inactive and CYP2C19 inh inactive.
`CCOc1ccc(N(CC(=O)Nc2nccs2)S(=O)(=O)c2c(C)noc2C)cc1` gave Ecoli WT expand inactive, Ecoli tolC inactive, CYP2C19 activ inactive, CYP2C9 inh 64.0, CYP2C9 activ inactive and CYP2C19 inh 70.6.
CCOc1ccc2c(=O)c(Oc3ccccc3OCC)coc2c1 was read as Ecoli WT expand inactive, CYP2C19 activ inactive, CYP2C9 inh inactive, CYP2C9 activ 2.1 and CYP2C19 inh 74.
`Cc1cc(/C=C(/C#N)c2cccc(F)c2)c(C)n1-c1cccnc1` gave Ecoli WT expand inactive, Ecoli tolC 99, CYP2C19 activ inactive, CYP2C9 inh 99, CYP2C9 activ inactive and CYP2C19 inh 89.
For Cn1c(=O)[nH]c(=O)c2c1nc(NCCCn1ccnc1)n2Cc1ccccc1 the results were Ecoli WT expand inactive, Ecoli tolC inactive, CYP2C19 activ inactive, CYP2C9 inh 96, CYP2C9 activ inactive and CYP2C19 inh 80.
Screening Cc1ccc(C(=O)CC2(O)C(=O)N(Cc3ccc4c(c3)OCO4)c3ccccc32)cc1 (stereo not given) returned Ecoli WT expand inactive, Ecoli tolC inactive, CYP2C19 activ inactive, CYP2C9 inh inactive, CYP2C9 activ inactive and CYP2C19 inh 53.9.
Screening O=C(CN1C(=O)CSC1=O)Nc1ccc(F)c(F)c1F returned Ecoli WT expand inactive, Ecoli tolC inactive, CYP2C19 activ inactive, CYP2C9 inh inactive, CYP2C9 activ inactive and CYP2C19 inh inactive.
O=C1Nc2ccccc2S/C1=C/Nc1cccc(Cl)c1 was read as Ecoli WT expand inactive, CYP2C19 activ inactive, CYP2C9 inh inactive, CYP2C9 activ inactive and CYP2C19 inh inactive.
Screening Cc1ccc(Cn2cnc3ccccc32)cc1 returned Ecoli WT expand inactive, CYP2C19 activ inactive, CYP2C9 inh 57.9, CYP2C9 activ inactive and CYP2C19 inh 77.3.
`COc1ccccc1C(O)Cc1nc2ccccc2n1C` (stereo not given) gave Ecoli WT expand inactive, CYP2C19 activ inactive, CYP2C9 inh inactive, CYP2C9 activ inactive and CYP2C19 inh 95.
For CC1=C(C)SC(=C(C#N)c2nnc(N3CCOCC3)n2-c2ccccc2)S1 the results were Ecoli tolC inactive, CYP2C19 activ inactive, CYP2C9 inh inactive, CYP2C9 activ inactive and CYP2C19 inh inactive.
For Cc1cc(C)n(CCOC(=O)c2sc3ccccc3c2Cl)n1 the results were Ecoli WT expand inactive, Ecoli tolC inactive, CYP2C19 activ inactive, CYP2C9 inh inactive, CYP2C9 activ inactive and CYP2C19 inh inactive.
`COc1ccc(C(=O)COC(=O)CCN=C2NS(=O)(=O)c3ccccc32)cc1OC` gave Ecoli WT expand inactive, Ecoli tolC inactive, CYP2C19 activ inactive, CYP2C9 inh inactive, CYP2C9 activ inactive and CYP2C19 inh 74.0.
